From ChEMBL document CHEMBL1649093, “Phthalazinone pyrazoles as potent, selective, and orally bioavailable inhibitors of Aurora-A kinase” (J Med Chem, 2011)
In brackets after ≈: the same amount, converted by molar mass. Activity calls are given as the source filed them. The calls are words filed in the database; no cut-off is given here.

Columns and labels:
[1] = test system: COLO 205; assay: Cytotoxicity against human COLO205 cells; type: functional, cell-based
[2] = test system: HCT-116; assay: Cytotoxicity against human HCT116 cells after 5 days by celltiter-glo assay; type: functional, cell-based; details: HCT-116, 120 h
[3] = biological target: T1, Aurora kinase A (Homo sapiens, UniProt O14965); assay: Inhibition of Aurora A by ELISA
T1 sequence (O14965 whole entry): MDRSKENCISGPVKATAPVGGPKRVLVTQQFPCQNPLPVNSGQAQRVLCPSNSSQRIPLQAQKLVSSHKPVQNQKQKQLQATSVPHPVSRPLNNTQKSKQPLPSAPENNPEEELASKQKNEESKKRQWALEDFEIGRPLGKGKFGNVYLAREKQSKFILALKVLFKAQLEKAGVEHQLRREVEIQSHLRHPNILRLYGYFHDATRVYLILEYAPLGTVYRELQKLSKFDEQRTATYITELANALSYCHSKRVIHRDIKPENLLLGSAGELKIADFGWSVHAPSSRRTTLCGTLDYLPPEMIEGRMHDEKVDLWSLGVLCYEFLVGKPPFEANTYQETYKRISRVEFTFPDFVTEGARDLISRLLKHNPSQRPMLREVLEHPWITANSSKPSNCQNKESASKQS
Procedure, shortened: (§1)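 ELISA on plates coated with GST fusion carrying histone H3 residues 1-15, blocked with 1 mg/mL I-block. Aurora-A or Aurora-B kinase reacted with compound and 30 μM ATP in kinase buffer with 1 μg/mL I-block; stopped after 40 min with 25 mM EDTA. Phosphorylation read with anti-phospho-histone H3 (Ser10) 6G3 mAb. IC50 from triplicate averages.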

[4] = biological target: Aurora kinase B (Homo sapiens, UniProt Q96GD4); assay: Inhibition of Aurora B by ELISA; procedure, shortened: as §1
Sequence of Aurora kinase B (Q96GD4 whole entry): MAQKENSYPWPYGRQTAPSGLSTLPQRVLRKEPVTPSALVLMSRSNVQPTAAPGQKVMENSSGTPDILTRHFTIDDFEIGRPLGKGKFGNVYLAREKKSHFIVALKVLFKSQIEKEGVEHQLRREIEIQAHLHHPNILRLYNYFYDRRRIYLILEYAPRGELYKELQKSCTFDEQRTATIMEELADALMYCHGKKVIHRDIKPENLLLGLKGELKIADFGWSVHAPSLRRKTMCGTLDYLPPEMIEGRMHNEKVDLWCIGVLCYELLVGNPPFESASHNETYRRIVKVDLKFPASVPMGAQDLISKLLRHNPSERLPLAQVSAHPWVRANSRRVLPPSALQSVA

[5] = test system: MCF7; assay: Cytotoxicity against human MCF7 cells; type: functional, cell-based
[6] = Selectivity for Aurora A over Aurora B
[7] = biological target: Cytochrome P450 2D6 (Homo sapiens, UniProt P10635); assay: Inhibition of CYP2D6; type: ADME
Sequence of Cytochrome P450 2D6 (P10635 whole entry): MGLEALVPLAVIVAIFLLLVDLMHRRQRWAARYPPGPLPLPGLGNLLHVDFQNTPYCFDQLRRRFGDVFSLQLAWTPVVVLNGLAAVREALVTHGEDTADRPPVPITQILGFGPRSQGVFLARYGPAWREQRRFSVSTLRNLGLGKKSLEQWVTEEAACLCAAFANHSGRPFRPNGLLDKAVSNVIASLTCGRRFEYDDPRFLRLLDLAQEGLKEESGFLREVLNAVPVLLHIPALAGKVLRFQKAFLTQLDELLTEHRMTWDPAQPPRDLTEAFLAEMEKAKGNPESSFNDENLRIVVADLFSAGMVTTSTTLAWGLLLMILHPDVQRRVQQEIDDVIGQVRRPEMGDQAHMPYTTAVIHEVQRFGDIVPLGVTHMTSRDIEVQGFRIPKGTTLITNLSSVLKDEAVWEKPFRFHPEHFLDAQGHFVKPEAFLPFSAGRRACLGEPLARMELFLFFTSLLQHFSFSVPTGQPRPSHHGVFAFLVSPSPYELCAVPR

[8] = biological target: Cytochrome P450 3A4 (Homo sapiens, UniProt P08684); assay: Inhibition of CYP3A4; type: ADME
Sequence of Cytochrome P450 3A4 (P08684 whole entry): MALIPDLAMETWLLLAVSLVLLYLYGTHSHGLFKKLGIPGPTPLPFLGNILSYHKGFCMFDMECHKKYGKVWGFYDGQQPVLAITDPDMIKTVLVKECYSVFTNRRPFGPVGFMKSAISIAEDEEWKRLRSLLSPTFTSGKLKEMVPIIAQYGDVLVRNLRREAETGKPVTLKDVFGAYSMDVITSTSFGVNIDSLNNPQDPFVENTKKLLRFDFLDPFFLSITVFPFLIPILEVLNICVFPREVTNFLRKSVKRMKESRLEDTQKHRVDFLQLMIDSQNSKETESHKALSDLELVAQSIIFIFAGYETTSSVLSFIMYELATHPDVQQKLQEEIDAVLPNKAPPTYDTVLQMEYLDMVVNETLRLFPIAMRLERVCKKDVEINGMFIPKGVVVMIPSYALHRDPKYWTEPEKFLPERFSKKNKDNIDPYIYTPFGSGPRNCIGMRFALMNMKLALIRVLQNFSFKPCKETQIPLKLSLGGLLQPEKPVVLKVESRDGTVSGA

[9] = biological target: Cytochrome P450 2C9 (Homo sapiens, UniProt P11712); assay: Inhibition of CYP2C9; type: ADME
Sequence of Cytochrome P450 2C9 (P11712 whole entry): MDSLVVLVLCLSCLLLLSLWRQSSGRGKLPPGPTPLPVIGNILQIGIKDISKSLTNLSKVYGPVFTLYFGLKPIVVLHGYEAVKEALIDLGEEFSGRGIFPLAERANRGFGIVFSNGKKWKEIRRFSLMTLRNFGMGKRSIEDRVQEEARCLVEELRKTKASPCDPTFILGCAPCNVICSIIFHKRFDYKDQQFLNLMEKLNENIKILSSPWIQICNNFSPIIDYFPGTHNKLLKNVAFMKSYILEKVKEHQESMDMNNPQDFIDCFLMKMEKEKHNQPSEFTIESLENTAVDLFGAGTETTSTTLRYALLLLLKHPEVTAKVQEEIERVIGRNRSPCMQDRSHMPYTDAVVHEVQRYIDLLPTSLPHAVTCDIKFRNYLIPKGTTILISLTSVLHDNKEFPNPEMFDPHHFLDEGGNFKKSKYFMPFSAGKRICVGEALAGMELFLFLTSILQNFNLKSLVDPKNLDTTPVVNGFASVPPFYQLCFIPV

[10] = Aqueous solubility of the compound; type: physicochemical; details: buffer
[11] = Clearance in rat hepatocytes measured per 10^6 cells; type: ADME, cell-based, Liver, Hepatocyte
[12] = Clearance in mouse microsome measured per mg of protein; type: ADME, Liver; details: microsomes
[13] = biological target: hERG (KCNH2) (Homo sapiens, UniProt Q12809); assay: Inhibition of human ERG at 10 uM
Sequence of hERG (KCNH2) (Q12809 whole entry): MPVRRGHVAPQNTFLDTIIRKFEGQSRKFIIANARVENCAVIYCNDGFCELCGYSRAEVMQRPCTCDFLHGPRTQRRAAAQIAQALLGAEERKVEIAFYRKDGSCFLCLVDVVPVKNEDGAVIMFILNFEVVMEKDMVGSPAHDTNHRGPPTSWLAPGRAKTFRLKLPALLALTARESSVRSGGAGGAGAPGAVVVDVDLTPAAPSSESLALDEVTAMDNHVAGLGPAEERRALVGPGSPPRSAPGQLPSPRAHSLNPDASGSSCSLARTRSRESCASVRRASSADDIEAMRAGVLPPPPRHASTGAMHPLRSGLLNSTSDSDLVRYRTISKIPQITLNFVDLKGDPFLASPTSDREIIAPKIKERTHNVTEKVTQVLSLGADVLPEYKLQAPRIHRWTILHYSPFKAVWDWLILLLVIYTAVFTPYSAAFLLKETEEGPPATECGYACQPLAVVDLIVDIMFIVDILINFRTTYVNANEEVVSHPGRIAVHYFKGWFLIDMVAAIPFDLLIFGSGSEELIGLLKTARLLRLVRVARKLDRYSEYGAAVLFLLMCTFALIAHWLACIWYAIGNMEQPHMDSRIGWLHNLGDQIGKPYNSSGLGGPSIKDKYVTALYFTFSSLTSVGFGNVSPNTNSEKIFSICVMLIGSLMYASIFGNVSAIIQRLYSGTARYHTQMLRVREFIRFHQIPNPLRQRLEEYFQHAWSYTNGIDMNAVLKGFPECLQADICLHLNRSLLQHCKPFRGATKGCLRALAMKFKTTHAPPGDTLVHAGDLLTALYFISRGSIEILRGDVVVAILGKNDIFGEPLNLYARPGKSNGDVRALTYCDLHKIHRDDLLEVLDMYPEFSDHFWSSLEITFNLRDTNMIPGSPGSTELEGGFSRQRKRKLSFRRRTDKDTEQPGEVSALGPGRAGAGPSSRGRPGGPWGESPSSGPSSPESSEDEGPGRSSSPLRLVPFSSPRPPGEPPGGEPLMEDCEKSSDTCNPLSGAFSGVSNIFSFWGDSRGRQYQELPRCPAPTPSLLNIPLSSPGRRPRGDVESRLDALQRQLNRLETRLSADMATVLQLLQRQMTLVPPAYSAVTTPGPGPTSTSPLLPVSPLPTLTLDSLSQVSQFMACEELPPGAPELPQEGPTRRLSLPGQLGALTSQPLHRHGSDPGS

[14] = test system: MCF7; assay: Induction of cell cycle arrest in human MCF7 cells assessed as accumulation at G2/M phase at 10 uM after 24 hrs by immunostaining; type: functional, cell-based
[15] = Clearance in human microsome measured per mg of protein; type: ADME; details: microsomes

| Structure (SMILES) | IC50 [1] | IC50 [2] | IC50 [3] | IC50 [4] | IC50 [5] | Selectivity ratio [6] | IC50 [7] | IC50 [8] | IC50 [9] | solubility [10] | hepatocyte CLint [11] | microsomal CLint [12] | inhibition at 10 µM [13] | Activity [14] | microsomal CLint [15] |
| --- | --- | --- | --- | --- | --- | --- | --- | --- | --- | --- | --- | --- | --- | --- | --- |
| Cc1cc(Nc2nn(Cc3csc(C)n3)c(=O)c3ccccc23)n[nH]1 | > 30 µM | 4.18 µM | 0.12 µM | 24 µM | > 30 µM |  |  |  |  |  |  |  |  |  |  |
| Cc1cc(Nc2nn(CC(=O)c3ccccc3)c(=O)c3ccccc23)n[nH]1 | > 30 µM | 5.44 µM | 0.071 µM | > 100 µM | > 30 µM | > 1000 |  |  |  |  |  |  |  |  |  |
| Cc1cc(Nc2nn(-c3ccc(Cl)cc3)c(=O)c3ccccc23)n[nH]1 | 2.2 µM | 0.82 µM | 0.093 µM | > 100 µM | 11.4 µM | > 1000 |  |  |  |  |  |  |  |  |  |
| Cc1cc(Nc2nn(Cc3ccc([N+](=O)[O-])cc3)c(=O)c3ccccc23)n[nH]1 |  | 1.4 µM | 0.109 µM | 0.93 µM | > 30 µM |  |  |  |  |  |  |  |  |  |  |
| Cc1cc(Nc2nn(CC(F)(F)F)c(=O)c3ccccc23)n[nH]1 |  | 1.8 µM | 0.066 µM | 15 µM | 4.5 µM | > 1000 |  |  |  |  |  |  |  |  |  |
| Cc1ccc(-n2nc(Nc3cc(C)[nH]n3)c3ccccc3c2=O)cc1 | 3.6 µM | 0.24 µM | 0.023 µM | > 100 µM | > 30 µM | > 1000 |  |  |  |  |  |  |  |  |  |
| COc1ccc(Cn2nc(Nc3cc(C)[nH]n3)c3ccccc3c2=O)cc1 | 4.2 µM | 1.2 µM | 0.032 µM | 46 µM | > 30 µM |  |  |  |  |  |  |  |  |  |  |
| Cc1cc(Nc2nn(Cc3ccc(F)cc3)c(=O)c3ccccc23)n[nH]1 | 17 µM | 1.4 µM | 0.014 µM | 69 µM | > 30 µM | > 1000 |  |  |  |  |  |  |  |  |  |
| Cc1cccc(-n2nc(Nc3cc(C)[nH]n3)c3ccccc3c2=O)c1 | 3.2 µM | 2.3 µM | 0.024 µM | > 100 µM | 2.9 µM | > 1000 |  |  |  |  |  |  |  |  |  |
| Cc1cc(Nc2nn(Cc3cc(F)cc(F)c3)c(=O)c3ccccc23)n[nH]1 | 2.3 µM | 0.5 µM | 0.049 µM | > 100 µM | 2.6 µM | > 1000 |  |  |  |  |  |  |  |  |  |
| COc1cccc(Cn2nc(Nc3cc(C)[nH]n3)c3ccccc3c2=O)c1 | 3.6 µM | 0.66 µM | 0.036 µM | 28 µM | > 30 µM | > 1000 |  |  |  |  |  |  |  |  |  |
| CC(=O)Nc1ccc(Cn2nc(Nc3cc(C)[nH]n3)c3ccccc3c2=O)cc1 | > 30 µM | 4.2 µM | 0.093 µM | 15 µM | > 30 µM |  |  |  |  |  |  |  |  |  |  |
| CC(=O)Nc1ccc(Cn2nc(Nc3cc[nH]n3)c3ccccc3c2=O)cc1 |  | > 30 µM |  | 34 µM | > 30 µM |  |  |  |  |  |  |  |  |  |  |
| COc1ccc(C(=O)Cn2nc(Nc3cc(C)[nH]n3)c3ccccc3c2=O)cc1 | > 30 µM | > 30 µM | 0.067 µM | > 100 µM | > 30 µM | > 1000 |  |  |  |  |  |  |  |  |  |
| Cc1cc(Nc2nn(C)c(=O)c3ccccc23)n[nH]1 | > 30 µM | 5.2 µM | 0.27 µM | 17 µM | > 30 µM |  |  |  |  |  |  |  |  |  |  |
| Cc1cc(Nc2nn(C(C)C)c(=O)c3ccccc23)n[nH]1 | 1.7 µM | 0.4 µM | 0.035 µM | 30 µM | 1.6 µM | > 1000 | > 50 µM | > 50 µM | > 50 µM | 7 µg/mL (≈ 24.7 µM) |  |  |  |  |  |

| Structure (SMILES) | IC50 [1] | IC50 [2] | IC50 [3] | IC50 [4] | IC50 [5] | Selectivity ratio [6] | IC50 [7] | IC50 [8] | IC50 [9] | solubility [10] | hepatocyte CLint [11] | microsomal CLint [12] | inhibition at 10 µM [13] | Activity [14] | microsomal CLint [15] |
| --- | --- | --- | --- | --- | --- | --- | --- | --- | --- | --- | --- | --- | --- | --- | --- |
| Cc1cc(Nc2nn(CC(=O)c3ccc(C(F)(F)F)cc3)c(=O)c3ccccc23)n[nH]1 | > 30 µM | > 30 µM | 0.72 µM | > 100 µM | > 30 µM | > 1000 |  |  |  |  |  |  |  |  |  |
| Cc1ccc(-n2nc(Nc3cc[nH]n3)c3ccccc3c2=O)cc1 |  |  | 1 µM |  |  | > 1000 |  |  |  |  |  |  |  |  |  |
| COc1ccc(-n2nc(Nc3cc(C)[nH]n3)c3ccccc3c2=O)cc1 | 3.7 µM | 0.7 µM | 0.029 µM | > 100 µM | 3.6 µM |  |  |  |  |  |  |  |  |  |  |
| Cc1cc(Nc2nn(Cc3cc(F)ccc3F)c(=O)c3ccccc23)n[nH]1 | 3.8 µM | 0.57 µM | 0.025 µM | > 100 µM | > 30 µM |  |  |  |  |  |  |  |  |  |  |
| Cc1cc(Nc2nn(CC(C)C)c(=O)c3ccccc23)n[nH]1 |  | 1.1 µM | 0.115 µM | 34 µM | 4.2 µM |  |  |  |  |  |  |  |  |  |  |
| Cc1cc(Nc2nn(Cc3ccc(S(C)(=O)=O)cc3)c(=O)c3ccccc23)n[nH]1 | 4.5 µM | 1.7 µM | 0.056 µM | 34 µM | 4.5 µM |  |  |  |  |  |  |  |  |  |  |
| Cc1cc(Nc2nn(-c3ccccc3)c(=O)c3ccccc23)n[nH]1 |  |  |  |  |  |  | > 50 µM | > 50 µM | > 50 µM | 1.2 µg/mL (≈ 3.78 µM) | 2.3 µL/min/1e6 cells | 15.7 µL/min/mg | 20% |  |  |
| Cc1cc(Nc2nn(-c3ccc(F)cc3)c(=O)c3ccccc23)n[nH]1 | 1.6 µM | 0.8 µM | 0.037 µM | > 100 µM | 1.6 µM |  |  |  |  |  |  |  |  |  |  |
| COc1cccc(C(=O)Cn2nc(Nc3cc(C)[nH]n3)c3ccccc3c2=O)c1 | > 30 µM | 2.7 µM | 0.1 µM | 67 µM | > 30 µM | > 1000 |  |  |  |  |  |  |  |  |  |
| Cc1cc(Nc2nn(-c3ccc(C(C)(C)C)cc3)c(=O)c3ccccc23)n[nH]1 |  | 0.06 µM | 0.24 µM | > 50 µM | 0.78 µM | > 1000 |  |  |  |  |  |  |  |  |  |
| Cc1cc(Nc2n[nH]c(=O)c3ccccc23)n[nH]1 |  |  | 0.65 µM | 22 µM |  | > 1000 |  |  |  |  |  |  |  |  |  |
| O=c1c2ccccc2c(Nc2n[nH]c3ccccc23)nn1-c1ccccc1 |  |  | 14 µM |  |  | > 1000 |  |  |  |  |  |  |  |  |  |
| Cc1cc(Nc2nn(Cc3ccncc3)c(=O)c3ccccc23)n[nH]1 | 13 µM | 20.2 µM | 0.27 µM | 27 µM | > 30 µM |  |  |  |  |  |  |  |  |  |  |
| Cc1cc(Nc2nn(Cc3cccnc3)c(=O)c3ccccc23)n[nH]1 | 4.1 µM | 2.9 µM | 0.017 µM | 12.7 µM | 13.4 µM |  |  |  |  |  |  |  |  |  |  |
| Cc1cc(Nc2nn(Cc3ccccc3)c(=O)c3ccccc23)n[nH]1 | 4.4 µM | 1.5 µM |  | > 100 µM | 12.6 µM | > 1000 | > 50 µM | > 50 µM | 42 µM | 1.9 µg/mL (≈ 5.73 µM) | 2.4 µL/min/1e6 cells | 28 µL/min/mg |  | Active | 7.4 µL/min/mg |
